Test results: ChEMBL document CHEMBL2424630, “Synthesis and antioxidant evaluation of (S,S)- and (R,R)-secoisolariciresinol diglucosides (SDGs)” (Bioorg Med Chem Lett, 2013)
Calls of active or inactive are those of the source. No cut-off for these calls is given here.

Tests used:
[1] = system: Radical scavenging activity; experiment: Antioxidant activity assessed as DPPH radical scavenging activity at 5 to 500 uM incubated for 20 mins under dark condition by spectrophotometric analysis; assay type: functional
[2] = system: Radical scavenging activity; experiment: Antioxidant activity assessed as DPPH radical scavenging activity incubated for 20 mins under dark condition by spectrophotometric analysis; assay type: functional
[3] = Antioxidant activity assessed as reduction of K3FeCN6 at 1 to 500 uM by spectrophotometric analysis in presence of FeCl3; assay type: functional
Method in brief: (§1)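 Reducing power: reduction of K3FeCN6 in the presence of FeCl3, read as absorbance of the ferric-ferrous complex. Response was linear over 1–100 μM, and the regression equation from that range gave EC50. Values are mean ± standard deviation, n = 3.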

[4] = Antioxidant activity assessed as reduction of K3FeCN6 by spectrophotometric analysis in presence of FeCl3; assay type: functional; method in brief: as §1
[5] = Ratio of alpha-tocopherol EC50 to compound EC50 for reduction of K3FeCN6; assay type: functional
[6] = Antioxidant activity assessed as hydroxyl radical scavenging activity at 8 uM to 1 mM by fluorescence assay relative to gallic acid; assay type: functional
Method in brief: (§2)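 HORAC assay: hydroxyl radicals were generated from hydrogen peroxide by Fenton reaction, and oxidation of fluorescein was measured. Results are expressed as gallic acid equivalents, calculated from concentrations within the linear part of the calibration curve. Values are mean ± standard deviation, n = 3.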

[7] = Ratio of ascorbic acid acid EC50 to compound EC50 for reduction of K3FeCN6
[8] = Antioxidant activity assessed as peroxyl radical scavenging activity at 8 uM to 1 mM by fluorescence assay relative to trolox; assay type: functional
Method in brief: (§3)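 ORAC assay: peroxyl radicals were generated by AAPH, and oxidation of fluorescein was measured. Results are expressed as Trolox equivalents, calculated from concentrations within the linear part of the calibration curve. Values are mean ± standard deviation, n = 3.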

[9] = Antioxidant activity assessed as trolox equivalents of peroxyl radical scavenging activity by fluorescence assay; assay type: functional; method in brief: as §3
[10] = Antioxidant activity assessed as gallic acid equivalents of hydroxyl radical scavenging activity by fluorescence assay; assay type: functional; method in brief: as §2

Row | SMILES | EC50 [2] | EC50 [4] | Activity [1] | Activity [3] | Ratio EC50 [5] | Activity [4] | fold change (FC) [6] | Ratio EC50 [7] | fold change (FC) [8] | Activity [9] | Activity [10]
1 | O=C1O[C@H]([C@@H](O)CO)C(O)=C1O [ASCORBIC ACID] | 440 µM | 1130 µM | Active | Active | – | – | – | – | – | – | –
2 | Cc1c(C)c2c(c(C)c1O)CC[C@@](C)(CCC[C@H](C)CCC[C@H](C)CCCC(C)C)O2 [ALPHA-TOCOPHEROL] | 133 µM | 945 µM | Active | Active | – | – | – | – | – | – | –
3 | COc1cc(C[C@H](CO[C@@H]2O[C@H](CO)[C@@H](O)[C@H](O)[C@H]2O)[C@@H](CO[C@@H]2O[C@H](CO)[C@@H](O)[C@H](O)[C@H]2O)Cc2ccc(O)c(OC)c2)ccc1O (stereo in doubt; form 2) | – | – | Active | Active | 3 | Dose-dependent effect | 2 | 3 | 2 | 3.03 equiv | –
4 | COc1cc(C[C@H](CO[C@@H]2O[C@H](CO)[C@@H](O)[C@H](O)[C@H]2O)[C@@H](CO[C@@H]2O[C@H](CO)[C@@H](O)[C@H](O)[C@H]2O)Cc2ccc(O)c(OC)c2)ccc1O (stereo in doubt; form 1) | – | – | Active | Active | – | Dose-dependent effect | – | – | 2 | 2.55 equiv | 3.68 equiv

The next lines start with results.

Row | EC50 [2] | EC50 [4] | SMILES | Activity [1] | Activity [3] | Ratio EC50 [5] | Activity [4] | fold change (FC) [6] | Ratio EC50 [7] | fold change (FC) [8] | Activity [9] | Activity [10]
5 | 124 µM | 332 µM | COc1cc(C[C@@H](CO[C@@H]2O[C@H](CO)[C@@H](O)[C@H](O)[C@H]2O)[C@H](CO[C@@H]2O[C@H](CO)[C@@H](O)[C@H](O)[C@H]2O)Cc2ccc(O)c(OC)c2)ccc1O | Active | Active | 3 | Dose-dependent effect | 2 | 3 | 2 | 2.2 equiv | –
6 | 83.9 µM | 275 µM | COc1cc(C[C@H](CO[C@@H]2O[C@H](CO)[C@@H](O)[C@H](O)[C@H]2O)[C@@H](CO[C@@H]2O[C@H](CO)[C@@H](O)[C@H](O)[C@H]2O)Cc2ccc(O)c(OC)c2)ccc1O (stereo in doubt; form 1) [(+)-SECOISOLARICIRESINOLDIGLUCOSIDE] | – | – | – | – | – | – | – | – | –
7 | 158 µM | 292 µM | COc1cc(C[C@H](CO[C@@H]2O[C@H](CO)[C@@H](O)[C@H](O)[C@H]2O)[C@@H](CO[C@@H]2O[C@H](CO)[C@@H](O)[C@H](O)[C@H]2O)Cc2ccc(O)c(OC)c2)ccc1O (stereo in doubt; form 2) [(+)-SECOISOLARICIRESINOLDIGLUCOSIDE] | – | – | – | – | – | – | – | – | –
